Screening results deposited in PubChem BioAssay by Sanford-Burnham Center for Chemical Genomics.
SENP7 inh: SENP7 protease inhibition; Q9BQF6; recombinant SENP7, Z-RLRGG-aminoluciferin luminescence, 40 min; inhibition, % at 5 µM; 330,000 tested, 1.5% active; AID 434973;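 active = inhibition above about 50% at the single test dose, limit read from the data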
Target sequence (Q9BQF6 706-1050 limits assumed): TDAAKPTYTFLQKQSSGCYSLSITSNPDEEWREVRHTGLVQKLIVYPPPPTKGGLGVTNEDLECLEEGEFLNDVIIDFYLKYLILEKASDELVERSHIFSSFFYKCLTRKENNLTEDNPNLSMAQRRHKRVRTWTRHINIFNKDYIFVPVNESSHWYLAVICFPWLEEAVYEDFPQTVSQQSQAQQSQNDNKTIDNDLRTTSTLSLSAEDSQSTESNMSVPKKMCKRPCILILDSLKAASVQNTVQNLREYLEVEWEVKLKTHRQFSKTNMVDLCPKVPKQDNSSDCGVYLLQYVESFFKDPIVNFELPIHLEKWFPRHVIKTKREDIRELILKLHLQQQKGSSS
SENP6 block: SENP6 protease inhibition; Q9GZR1; Recombinant SENP6 catalytic domain, aminoluciferin luminescence; inhibition, % at 10 µM; 330,000 tested, 1.8% active; AID 2599;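 active = inhibition above about 50% at the single tested dose, limit read from the data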
SENP8 block-1: inhibitors of human SENP8 protease; 360,000 tested, 0.64% active; AID 602440; recombinant SENP8, Nedd8 substrate fluorescence; inhibition, % at 20 µM; in the data active = inhibition mostly above about 40%, no sharp cut-off; inactive = mostly below about 27%
SENP8 block-2: blocks the human protease SENP8 | Q96LD8 | purified SENP8, Z-RLRGG-aminoluciferin cleavage, luminescence | inhibition, % at 10 µM | 330,000 tested, 1.2% active; in the data active = inhibition above about 50%
CendR NRP1 mod: alters CendR peptide binding to human NRP-1; O14786; FAM-RPARPAR peptide binding to NRP-1, fluorescence polarization; inhibition, % at 25 µM; 360,000 tested, 0.85% active;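 active = inhibition or corrected inhibition above about 18%, plus a signal ratio from 0.5 to 1.5, limit read from the data, passing the limit was not always enough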
SENP1 FRET inh: inhibitors of human SENP1 SUMO protease catalytic domain | 360,000 tested, 0.21% active | inhibition, % at 10 µM | Q9P0U3 | recombinant SENP1 catalytic domain, CyPet-SUMO1-YPet FRET cleavage;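 active = inhibition at least 30% at 10 µM, raw YFP signal under a set limit, fluorescence ratio 0.5 to 1.5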
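Assay system – human recombinant His6-tagged SENP1 catalytic domain enzyme · Input – SENP1 enzyme, 20 pM final · Buffer or medium – Tris pH 8 buffer plus EDTA, NaCl, BME, BSA, NP40, catalase · Schedule – 50 min reaction at room temperature · Technique – FRET read of cyan and yellow fluorescence · Control set – no-enzyme wells low, DMSO-plus-enzyme wells high control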
SENP8 conf: human SENP8 inhibition, confirmed. shares compounds with SENP7 inh. Recombinant SENP8, Z-RLRGG-aminoluciferin luminescence, 60 min. inhibition, % at 12.5 µM. 6,200 tested, 40% active;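 active = mean inhibition across replicates above about 50%, limit read from the data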
SENP6 conf: human SENP6 inhibition, confirmed; shares compounds with SENP7 inh; recombinant SENP6, Z-RLRGG-aminoluciferin luminescence; inhibition, % at 12.5 µM; 6,200 tested, 58% active; AID 488915
SENP7 confirm: confirmation of human SENP7 protease inhibitors | shares compounds with SENP7 inh | recombinant SENP7, Z-RLRGG-aminoluciferin luminescence, 40 min | inhibition, % at 12.5 µM | 6,200 tested, 69% active | AID 488917
Casp3 select: selectivity test for SENP inhibitors: human caspase-3 inhibition; shares compounds with SENP7 inh; purified caspase-3, Z-DEVD-aminoluciferin luminescence, 60 min; inhibition, % at 12.5 µM; 6,200 tested, 60% active;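 active = mean inhibition above about 50%, limit read from the data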
SENP luc ctr: counter-screen for SENP inhibitors: luminescence interference | shares compounds with SENP7 inh | Pre-incubated SENP8/Z-RLRGG-aminoluciferin, luciferase luminescence interference | inhibition, % at 12.5 µM | 6,200 tested, 39% active | AID 488919;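 active = mean inhibition above about 50% when retested at one dose, limit read from the data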
Numbers stand for hits; n = inactive; x = not tested or not shown. The list is not random: actives were taken first. Their share in the collection is about 3.3%.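 The calls were made as follows, unless noted: active = mean inhibition above about 50% in the one-dose retest (limit read from the data); inactive = the rest.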

SMILES | SENP7 inh | SENP6 block | SENP8 block-1 | SENP8 block-2 | CendR NRP1 mod | SENP1 FRET inh | SENP8 conf | SENP6 conf | SENP7 confirm | Casp3 select | SENP luc ctr
COc1ccccc1-c1oc2ccccc2c1C#CC1(O)CCCCC1 | n | n | n | n | n | n | x | x | x | x | x
O=C(CCc1nc2ccccc2s1)NC1CCOC1=O (configuration not stated) | n | 61 | n | n | n | n | n | n | n | n | n
COC(=O)c1ccc(NC(=O)Nc2cccc(F)c2)cc1 | 90 | 88 | n | 79 | n | n | 75 | 75 | 96 | 69 | n
Cc1ccsc1C(=O)N/N=C/c1ccc2c(c1)OCO2 | 100 | 97 | n | 96 | n | n | 96 | 100 | 103 | 99 | 99
CCn1c(Cc2ccccc2)nnc1SCC(=O)Nc1nccs1 | 82 | n | n | n | n | n | n | n | n | n | n
CCOC(=O)[C@]12CCC=C1N(Cc1ccc3c(c1)OCO3)C(=O)[C@H](CC(=O)N1CCSCC1)C2 | x | x | n | x | n | n | x | x | x | x | x
O=C(CCC1CCCC1)c1c(O)c2ccccc2oc1=O | n | 71 | n | n | n | n | 68 | 68 | 85 | 70 | n
Cc1nn(-c2ccc(C(=O)O)cc2)c(N)c1-c1ccccc1 | n | n | n | n | n | n | x | x | x | x | x
O=C(O)c1ccc(N=Nc2c(O)ccc3ncccc23)cc1 | 100 | 97 | n | 97 | n | n | 99 | 99 | 102 | 89 | 62
CC(C)c1cc(Cn2c3ccccc3c(=O)n2C(C)Cn2cc(-c3ccc(C(C)(C)C)cc3)nn2)on1 (configuration not stated) | x | x | n | x | n | n | x | x | x | x | x
O=C(Nc1cc(C(F)(F)F)ccc1Cl)C(Sc1nnc(-c2cccs2)o1)c1ccccc1 (configuration not stated) | n | 81.4 | n | 75.7 | n | n | n | n | n | n | n
Cc1cc(C)nc(Nc2nc(-c3ccccc3)cs2)n1 | 89.6 | 73.8 | n | 81.8 | n | n | n | n | n | n | n
Cc1ccc2nc(-c3cccc(N)c3)[nH]c2c1 | 96 | 93 | n | 88 | n | n | n | 91 | 101 | 95 | 93
CC(=O)/C(N=Nc1ccc2c(c1)OCO2)=C(\C)O | 83 | 84 | n | 59 | n | n | n | n | 78 | 74 | n
CNc1nc(-c2ccc(Cl)cc2)cs1 | n | 62 | n | n | n | n | 54 | 58 | 82 | 51 | n
COc1ccc(Br)cc1[C@H]1[C@H]2C=CC[C@@H](C)[C@@H]2C(=O)N1Cc1ccccc1 | n | n | n | n | n | n | x | x | x | x | x
COc1ccc(C(=O)O/N=C(\N)c2ccccc2)cc1 | 100 | 97 | n | 97 | n | n | 99 | 100 | 103 | 98 | 98
CC(C)C[C@H]1CN(CCCC[C@@H]2CNC(=O)C(=O)N2CCc2ccccc2)C(=O)C(=O)N1CCC1CCCCC1 | x | x | n | x | n | n | x | x | x | x | x
CC(C)Cc1nnc(NC(=O)CC(=O)Nc2ccccc2C(=O)O)s1 | n | 70 | n | 53 | n | n | n | 67 | 88 | 89 | 55
COc1cc(NS(=O)(=O)c2ccc(NC(=O)/C(=C\c3ccccc3OC)NC(=O)c3ccccc3)cc2)nc(OC)n1 | n | n | n | n | n | n | x | x | x | x | x
O=[N+]([O-])c1ccc(NN=Cc2cccc([N+](=O)[O-])c2)cc1 | x | x | n | x | n | n | x | x | x | x | x
CCC1(c2ccc(F)cc2)NC(=O)N(CC(=O)Nc2cccc(S(=O)(=O)N3CCCC3)c2)C1=O (configuration not stated) | x | x | n | x | n | n | x | x | x | x | x
